The text below walks through data of ChEMBL document CHEMBL4392864, “Diketopiperazine-Type Alkaloids from a Deep-Sea-Derived Aspergillus puniceus Fungus and Their Effects on Liver X Receptor α” (J Nat Prod, 2019).

Assay [1] has as its system Colletotrichum gloeosporioides. Briefly: Antifungal activity against Colletotrichum gloeosporioides HNM 1003 assessed as growth inhibition at 0.6 mM measured after 48 hrs by microbroth dilution method. The assay is classed as functional. Particulars: HNM 1003, 48 h, read-out: GI. A digest of the protocol:
(§1)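 Fungi were grown on PDA plates for 6−8 days at 30 °C, then the mycelia were moved into PD medium and filtered through cotton to give a spore suspension. Each well held PD medium, sample from a 10 mg/mL DMSO stock at about 0.6 mM, and spores (1 × 10^6 CFU). DMSO served as the negative control. OD600 was read at 0 and 48 h at 28 °C and percent growth inhibition calculated.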

In assay [2] the target is T1, Oxysterols receptor LXR-alpha (Homo sapiens, UniProt Q13133).
T1 sequence (Q13133 whole entry): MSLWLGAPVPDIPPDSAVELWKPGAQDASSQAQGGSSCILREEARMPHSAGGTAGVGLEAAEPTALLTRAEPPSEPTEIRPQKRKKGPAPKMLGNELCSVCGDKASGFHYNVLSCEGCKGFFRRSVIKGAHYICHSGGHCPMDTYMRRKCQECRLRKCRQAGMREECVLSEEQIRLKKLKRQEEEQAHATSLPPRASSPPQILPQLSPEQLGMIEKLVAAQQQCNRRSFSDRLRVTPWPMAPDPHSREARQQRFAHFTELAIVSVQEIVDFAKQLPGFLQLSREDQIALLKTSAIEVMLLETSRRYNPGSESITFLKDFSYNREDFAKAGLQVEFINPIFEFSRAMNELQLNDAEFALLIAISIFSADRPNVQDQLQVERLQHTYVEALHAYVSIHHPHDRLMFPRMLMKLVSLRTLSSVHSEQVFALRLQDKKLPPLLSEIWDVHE
Description: Transactivation of recombinant GAL4-fused human LXRalpha LBD (163 to 447 residues) expressed in human L02 cells measured after 24 hrs by luciferase reporter gene assay. The format is cell-based.

For assay [3], the target named is T2, Tyrosine-protein phosphatase non-receptor type 11 (Homo sapiens) (UniProt Q06124).
T2 sequence (whole entry): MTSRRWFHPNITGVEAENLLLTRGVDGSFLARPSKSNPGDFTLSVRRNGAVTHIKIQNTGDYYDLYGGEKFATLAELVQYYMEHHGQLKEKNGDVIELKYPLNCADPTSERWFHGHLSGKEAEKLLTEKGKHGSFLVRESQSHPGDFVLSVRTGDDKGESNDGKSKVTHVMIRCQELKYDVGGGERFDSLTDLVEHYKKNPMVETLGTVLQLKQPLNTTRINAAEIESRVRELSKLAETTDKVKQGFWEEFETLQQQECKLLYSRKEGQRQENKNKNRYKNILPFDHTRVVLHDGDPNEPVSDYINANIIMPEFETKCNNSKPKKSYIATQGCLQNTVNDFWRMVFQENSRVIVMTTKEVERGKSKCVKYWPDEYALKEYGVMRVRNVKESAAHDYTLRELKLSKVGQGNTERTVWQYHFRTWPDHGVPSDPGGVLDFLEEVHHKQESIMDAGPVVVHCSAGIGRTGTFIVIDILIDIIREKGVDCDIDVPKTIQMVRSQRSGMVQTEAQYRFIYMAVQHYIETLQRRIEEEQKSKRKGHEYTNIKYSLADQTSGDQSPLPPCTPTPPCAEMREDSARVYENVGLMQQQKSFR
Briefly: Inhibition of recombinant human SHP2 expressed in Escherichia coli […] preincubated for 15 mins followed by substrate addition and measured after 60 mins. The essentials:
(§2)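 Recombinant human phosphatases were expressed in E. coli and purified. Enzyme and compound were preincubated for 15 min at room temperature in pH 6.5 buffer (50 mM HEPES, 100 mM NaCl, 1 mM EDTA, 1 mM DTT). Buffer containing 50 mM pNPP was then added and the mix incubated for 60 min at 37 °C. Product p-nitrophenol was read at 405 nm. Assays were run in triplicate and IC50 derived.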

Assay [4] concerns the target Tyrosine-protein phosphatase non-receptor type 6 (Homo sapiens, UniProt P29350). Description: Inhibition of recombinant human SHP1 expressed in Escherichia coli […] preincubated for 15 mins followed by substrate addition and measured after 60 mins. The essentials: as §2
The target in assay [5] is L-lactate dehydrogenase A chain (Homo sapiens) (UniProt P00338). Description: Inhibition of recombinant human LDHA expressed in Escherichia coli […] preincubated for 15 mins followed by substrate addition and measured after 60 mins.
In assay [6] the target is T3, Tyrosine-protein phosphatase non-receptor type 2 (Homo sapiens) (UniProt P17706).
T3 sequence (whole entry): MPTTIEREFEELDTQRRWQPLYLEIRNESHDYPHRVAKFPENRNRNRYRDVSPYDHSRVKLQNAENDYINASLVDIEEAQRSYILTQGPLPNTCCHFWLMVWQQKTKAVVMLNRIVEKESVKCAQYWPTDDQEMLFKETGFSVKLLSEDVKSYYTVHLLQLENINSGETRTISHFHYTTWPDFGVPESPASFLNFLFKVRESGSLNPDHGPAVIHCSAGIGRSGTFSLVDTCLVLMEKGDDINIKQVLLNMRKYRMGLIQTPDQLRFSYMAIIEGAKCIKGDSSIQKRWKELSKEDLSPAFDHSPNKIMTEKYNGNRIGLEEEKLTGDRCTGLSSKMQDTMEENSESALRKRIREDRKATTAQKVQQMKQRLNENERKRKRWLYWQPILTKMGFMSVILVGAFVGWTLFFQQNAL
Briefly: Inhibition of recombinant human TCPTP expressed in Escherichia coli […] preincubated for 15 mins followed by substrate addition and measured after 60 mins. The essentials:
as §2

Assay [7] deals with T4, Tyrosine-protein phosphatase non-receptor type 1 (Homo sapiens) (UniProt P18031).
T4 sequence (whole entry): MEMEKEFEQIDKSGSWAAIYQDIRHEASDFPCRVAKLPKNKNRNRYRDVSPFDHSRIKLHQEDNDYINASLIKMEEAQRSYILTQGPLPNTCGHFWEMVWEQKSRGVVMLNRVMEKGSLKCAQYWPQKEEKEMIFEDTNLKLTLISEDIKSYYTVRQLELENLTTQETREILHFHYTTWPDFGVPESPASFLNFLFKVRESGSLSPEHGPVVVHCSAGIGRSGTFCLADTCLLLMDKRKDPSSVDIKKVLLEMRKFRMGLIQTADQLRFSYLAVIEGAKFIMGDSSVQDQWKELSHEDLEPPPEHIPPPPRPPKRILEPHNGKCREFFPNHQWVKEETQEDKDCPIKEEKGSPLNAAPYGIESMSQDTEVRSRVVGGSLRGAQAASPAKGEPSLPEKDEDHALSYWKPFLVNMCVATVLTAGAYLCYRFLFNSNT
Description: Inhibition of recombinant human PTP1B expressed in Escherichia coli […] preincubated for 15 mins followed by substrate addition and measured after 60 mins. The essentials: as §2

The next assay concerns Pyricularia oryzae. Description: Antifungal activity against Pyricularia oryzae HNM 1003 assessed as growth inhibition at 0.6 mM measured after 48 hrs by microbroth dilution method. The format is functional. The following applies: HNM 1003, 48 h, read-out: GI.
Assay [8] concerns the target T5, Tyrosine-protein phosphatase non-receptor type 9 (Homo sapiens) (UniProt P43378).
T5 sequence (whole entry): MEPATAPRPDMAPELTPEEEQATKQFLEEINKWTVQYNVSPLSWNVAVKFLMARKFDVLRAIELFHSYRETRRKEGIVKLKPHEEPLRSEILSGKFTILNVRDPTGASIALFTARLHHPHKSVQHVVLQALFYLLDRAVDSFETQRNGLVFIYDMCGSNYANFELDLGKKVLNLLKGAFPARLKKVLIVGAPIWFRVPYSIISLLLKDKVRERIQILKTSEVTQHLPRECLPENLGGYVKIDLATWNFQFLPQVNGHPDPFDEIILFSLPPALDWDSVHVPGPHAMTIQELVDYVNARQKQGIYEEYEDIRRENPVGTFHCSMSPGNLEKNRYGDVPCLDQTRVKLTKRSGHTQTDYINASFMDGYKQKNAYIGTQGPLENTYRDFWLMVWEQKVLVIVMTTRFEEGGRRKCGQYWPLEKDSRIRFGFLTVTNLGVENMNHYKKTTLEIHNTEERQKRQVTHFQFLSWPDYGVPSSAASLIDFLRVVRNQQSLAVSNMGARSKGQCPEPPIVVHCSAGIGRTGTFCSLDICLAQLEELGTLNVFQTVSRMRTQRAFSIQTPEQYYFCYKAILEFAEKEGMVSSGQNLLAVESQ
Briefly: Inhibition of recombinant human MEG2 expressed in Escherichia coli […] preincubated for 15 mins followed by substrate addition and measured after 60 mins. The essentials:
as §2

The target in assay [9] is Indoleamine 2,3-dioxygenase 1 (Homo sapiens, UniProt P14902). Description: Inhibition of recombinant human IDO1 expressed in Escherichia coli […] preincubated for 15 mins followed by substrate addition and measured after 60 mins.
Indoleamine 2,3-dioxygenase 1, sequence (P14902 whole entry, looked up): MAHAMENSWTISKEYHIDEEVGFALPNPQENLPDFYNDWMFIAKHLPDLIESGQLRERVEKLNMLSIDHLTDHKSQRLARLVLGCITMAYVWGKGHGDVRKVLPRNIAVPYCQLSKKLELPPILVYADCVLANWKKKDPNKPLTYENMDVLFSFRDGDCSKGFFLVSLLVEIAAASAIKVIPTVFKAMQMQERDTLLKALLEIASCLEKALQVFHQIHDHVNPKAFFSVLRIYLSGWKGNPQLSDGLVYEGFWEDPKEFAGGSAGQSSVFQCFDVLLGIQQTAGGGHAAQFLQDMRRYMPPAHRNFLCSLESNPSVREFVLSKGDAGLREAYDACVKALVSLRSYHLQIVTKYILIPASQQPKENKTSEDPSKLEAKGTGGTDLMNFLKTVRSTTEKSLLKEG
The subject of the next assay is Fusarium oxysporum. Briefly: Antifungal activity against Fusarium oxysporum HNM 1003 assessed as growth inhibition at 0.6 mM measured after 48 hrs by microbroth dilution method. The assay is classed as functional. Particulars: HNM 1003, 48 h, read-out: GI. A digest of the protocol:
as §1

A further assay has as its system Curvularia australiensis. Briefly: Antifungal activity against Curvularia australiensis BY01 assessed as growth inhibition at 0.6 mM measured after 48 hrs by microbroth dilution method. The assay is classed as functional. Particulars: BY01, 48 h, read-out: GI. The essentials: as §1

SMILES strings stand for the structures. Activity calls are given as the source filed them. The calls are words filed in the database; no cut-off is given here. Bounds are passed on as bounds.

Tyrosine-protein phosphatase non-receptor type 6, sequence (P29350 whole entry): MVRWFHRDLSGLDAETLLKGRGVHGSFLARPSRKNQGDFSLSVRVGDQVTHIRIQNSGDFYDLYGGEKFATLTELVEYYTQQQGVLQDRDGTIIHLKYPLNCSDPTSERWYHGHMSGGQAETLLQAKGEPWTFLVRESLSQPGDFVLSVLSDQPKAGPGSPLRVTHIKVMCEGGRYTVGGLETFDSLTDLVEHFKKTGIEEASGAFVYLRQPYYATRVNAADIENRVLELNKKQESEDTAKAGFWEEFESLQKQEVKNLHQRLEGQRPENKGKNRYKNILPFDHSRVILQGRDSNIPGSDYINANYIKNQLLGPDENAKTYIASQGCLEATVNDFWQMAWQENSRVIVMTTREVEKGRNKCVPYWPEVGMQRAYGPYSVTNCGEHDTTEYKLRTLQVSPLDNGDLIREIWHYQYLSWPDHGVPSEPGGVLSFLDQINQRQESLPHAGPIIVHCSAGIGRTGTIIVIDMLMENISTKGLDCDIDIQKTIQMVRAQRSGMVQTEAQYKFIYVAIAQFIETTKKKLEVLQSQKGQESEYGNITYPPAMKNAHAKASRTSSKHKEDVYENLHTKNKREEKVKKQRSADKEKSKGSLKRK

As to `C[C@@H]1C(=O)N[C@@](O)(Cc2ccccc2)c2nc3c(c(=O)n21)C=CC=CO3`, the inhibition of growth at 600 µM (in assay [1]; in the assay with Pyricularia oryzae; in the assay with Fusarium oxysporum; with Curvularia australiensis) was under 50% in each case. In addition, in assay [2], the EC50 is 16 µM. The inhibition result in [3], in assay [4], in [5], in [6], in assay [7] and in [8] was “inactive” in each case. Further, the inhibition entry in [9] was “inactive”.

With `CO[C@]1(Cc2ccccc2)NC(=O)[C@@H](C)n2c1nc1c(c2=O)C=CC=CO1`, the inhibition of growth at 600 µM (in assay [1]; with Pyricularia oryzae; in the assay on Fusarium oxysporum; in the assay with Curvularia australiensis) was under 50% throughout. Further, in assay [2], the EC50 was found to be 15 µM. Also, the inhibition result in [3], in assay [4], in assay [5], in assay [6], in [7] and in assay [8] was “inactive” each time. In assay [9], the inhibition entry is “inactive”.

Consider `C[C@@H]1C(=O)N[C@](O)(Cc2ccccc2)c2nc3c(O)cccc3c(=O)n21`, for which the inhibition of growth at 600 µM (in [1]; in the assay with Pyricularia oryzae; in the assay with Fusarium oxysporum; with Curvularia australiensis) was under 50% throughout. Moreover, the concentration for a half-maximal effect (EC50) in assay [2] came out at 5.3 µM. Moreover, the inhibition result in [3], in assay [4], in [5], in assay [6], in [7] and in assay [8] was “inactive” each time. The inhibition result in [9] is “inactive”.

`CO[C@@]1(Cc2ccccc2)NC(=O)[C@@H](C)n2c1nc1c(c2=O)C=CC=CO1`: the inhibition of growth at 600 µM (in [1]; in the assay with Pyricularia oryzae; with Fusarium oxysporum; with Curvularia australiensis) was under 50% in each case. In addition, in assay [2], the concentration giving a half-maximal response (EC50) was determined as 15 µM. For the same compound, the inhibition result in assay [3], in assay [4], in assay [5], in [6], in assay [7] and in assay [8] was “inactive” each time. Besides, the inhibition entry in assay [9] was “inactive”.

With `C[C@@H]1C(=O)N[C@@](O)(Cc2ccccc2)c2nc3c(O)cccc3c(=O)n21`, the inhibition of growth at 600 µM (in assay [1]; in the assay on Pyricularia oryzae; in the assay on Fusarium oxysporum; with Curvularia australiensis) was under 50% each time. Also, the EC50 in [2] amounted to 1.7 µM. Moreover, the inhibition result in assay [3], in assay [4], in assay [5], in [6], in assay [7] and in [8] was “inactive” throughout. Further, the inhibition result in assay [9] is “inactive”.

Turning to `CO[C@]1(Cc2ccccc2)NC(=O)[C@@H](C)n2c1nc1c(O)cccc1c2=O`, the inhibition of growth at 600 µM (in assay [1]; with Pyricularia oryzae; in the assay on Fusarium oxysporum; with Curvularia australiensis) was under 50% each time. Further, the EC50 in [2] stood at 5.1 µM. The inhibition entry in assay [3], in assay [4], in [5], in assay [6], in [7] and in assay [8] was “inactive” each time. Further, in assay [9], the inhibition entry is “inactive”.

On to `C[C@@H]1C(=O)N/C(=C\c2ccccc2)c2nc3c(c(=O)n21)C=CC=CO3`, for which the inhibition of growth at 600 µM (in assay [1]; with Pyricularia oryzae; with Fusarium oxysporum; in the assay with Curvularia australiensis) was under 50% each time. The EC50 in assay [2] is 50 µM. The inhibition entry in assay [3], in [4], in [5], in [6], in assay [7] and in [8] was “inactive” in each case. In addition, the inhibition entry in assay [9] was “inactive”.
